# pIC50: −log10 of the molar value. Where “and” joins values, the source holds several entries; their conditions need not be identical. Identical values can stand only once. Like-named read-outs stand apart in the source and are kept apart here.
# Legend:
# [1] = tested on: HT29 xenografts; conditions: HT29 xenograft, i.p. 5/2/5 schedule vs irinotecan i.v. Q4D×3
# [2] = tested on: Panc-1 xenografts; conditions: Panc-1 xenograft; for Median T–C: two tumor volume doublings
# [3] = tested on: SF-295 xenografts; conditions: SF-295 xenograft, i.p. 5/2/5 schedule vs irinotecan i.v. Q4D×3
# [4] = tested on: NCI-H460 xenografts; conditions: NCI-H460 xenograft, i.p. 5/2/5 schedule vs irinotecan i.v. Q4D×3
# [5] = tested on: Panc-1 cells; test: Growth inhibition assay, Panc-1 cells; type: cell-based, human; conditions: for IC50 vs. BACPT: ratio of IC50 to that of BACPT; for IC90 vs. BACPT: ratio of IC90 to that of BACPT
# [6] = tested on: SK-N-BE(2c) neuroblastoma cell line; test: Growth inhibition assay, SK-N-BE; type: cell-based, human
# [7] = tested on: NGP neuroblastoma cell line; test: Growth inhibition assay, NGP neuroblastoma cells; type: cell-based, human
# [8] = tested on: MCF-7 cells; conditions: MCF-7 cells cultured at pH 6.8 vs. 7.4; cited from earlier work
# [9] = tested on: IMR-32 histocultures; test: Histoculture assay, IMR-32; type: cell-based, human; conditions: hypoxic (1.5% O2) and acidic (pH 6.8), results not shown
# [10] = tested on: IMR-32 neuroblastoma cell line; test: Growth inhibition assay, IMR-32 neuroblastoma cells; type: cell-based, human
# [11] = tested on: SK-N-MC neuroblastoma cell line; test: Growth inhibition assay, SK-N-MC neuroblastoma cells; type: cell-based, human
# [12] = tested on: Panc-1 cells; test: Drug interaction assay with gemcitabine in Panc-1 cells; type: cell-based, human; conditions: for Dose reduction index: gemcitabine followed 24 h by BACPT, Panc-1
# Procedure, shortened: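 Panc-1 cells were grown in DMEM with 10% FBS and seeded at 3,000 cells/well. Gemcitabine was given first, then the test compound 24 h later. Exposure was 3 days, followed by 2 days in drug-free medium. Survival was read by ATP assay, with seven dose levels per curve in triplicate. Interaction was analysed by the Chou combination-index method as a function of fraction affected (fa = 0.5 is the IC50).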
# [13] = 8.0 mg/kg i.p., 5/2/5 schedule, 8 mg/kg
# [14] = read-out: IC50 (nM) pH 6.8, pH 6.8
# [15] = read-out: IC50 (nM) pH 7.4, pH 7.4
# [16] = 60 mg/kg i.v., Q4D×3 schedule, 60 mg/kg
compound,measurement,setting,value
7-butyl-10-amino-camptothecin-(20S) β-alanine-lysine [BACPTDP],antitumor activity relative to irinotecan,[1],comparable to irinotecan
same,Median survival,"[2]; 4.5 mg/kg i.p., 5/2/5 schedule",27.4 ± 2.0 days
same,TFS,"[2]; 4.5 mg/kg i.p., 5/2/5 schedule",0
same,Median T–C,"[2]; 4.5 mg/kg i.p., 5/2/5 schedule",10.9 days
same,Median survival,[2]; [13],67 days and 66.7 ± 7.8 days
same,TFS (tumor-free animals at 95 days),[2]; [13],2/6 and 2
same,Median T–C,"[2]; 8.0 mg/kg i.p., 5/2/5 schedule",60.0 days
same,antitumor activity relative to irinotecan,[3],comparable to irinotecan
same,antitumor activity relative to irinotecan,[4],comparable to irinotecan
Nc1ncn([C@@H]2O[C@H](CO)[C@@H](O)[C@H]2O)c(=O)n1 [5-Azacytidine],pIC50,"[5]; Homo sapiens, PANC-1",4.16
same,IC90 (nM),[5]; Panc-1 cells,not achieved
same,IC50 vs. BACPT,[5]; Panc-1 cells,"16,916"
O=c1[nH]cc(F)c(=O)[nH]1 [5-Flurouracil],pIC50,"[5]; Homo sapiens, PANC-1",5.04
same,IC90,"[5]; Homo sapiens, PANC-1",97600 nM
same,IC50 vs. BACPT,[5]; Panc-1 cells,"2,257"
same,IC90 vs. BACPT,[5]; Panc-1 cells,"1,136"
"CCCCc1c2c(nc3ccc(N)cc13)-c1cc3c(c(=O)n1C2)COC(=O)C3(O)CC (stereo not drawn) [BACPT, 7-Butyl-10-amino-camptothecin]",Fold increase at acidic pH,[6]; pH 6.8 vs 7.4,5
same,IC50,[6]; [14],0.019 nM
same,IC50,[6]; [15],0.099 nM
same,Fold increase at acidic pH,[7]; pH 6.8 vs 7.4,49
same,IC50,[7]; [14],26 nM
same,IC50,[7]; [15],1290 nM
same,increase in potency at acidic pH,[8],~15 fold
same,pIC50,[9],6.70
same,pIC50,[5]; Panc-1 cells,8.40
same,IC90,[5]; Panc-1 cells,86 nM
same,IC50 vs. BACPT,[5]; Panc-1 cells,1
same,IC90 vs. BACPT,[5]; Panc-1 cells,1
same,Fold increase at acidic pH,"[10]; IMR-32, pH 6.8 vs 7.4",12
same,IC50,"[10]; read-out: IC50 (nM) pH 6.8, IMR-32, pH 6.8",127 nM
same,IC50,"[10]; read-out: IC50 (nM) pH 7.4, IMR-32, pH 7.4",1390 nM
same,Fold increase at acidic pH,[11]; pH 6.8 vs 7.4,8
same,IC50,[11]; [15],0.001 nM
same,Dose reduction index,[12]; Fraction affected 0.2,2.0
same,Dose reduction index,[12]; Fraction affected 0.3,5.3
same,Dose reduction index,[12]; Fraction affected 0.4,11.0
same,Dose reduction index,[12]; Fraction affected 0.6,38.0
same,Dose reduction index,[12]; Fraction affected 0.7,69.1
same,Dose reduction index,[12]; Fraction affected 0.8,133.8
same,interaction in combination with gemcitabine (combination index),"[12]; Panc-1, molar ratio 100:1 gemcitabine:BACPT, median effect analysis",additive (CI = 1) to synergistic (CI < 1)
"CCc1c2c(nc3ccc(OC(=O)N4CCC(N5CCCCC5)CC4)cc13)-c1cc3c(c(=O)n1C2)COC(=O)[C@]3(O)CC [CPT-11, irinotecan]",Maximum body weight loss (%),"[2]; 40 mg/kg i.v., Q4D×3 schedule",2%
same,Median survival,"[2]; 40 mg/kg i.v., Q4D×3 schedule",35.0 ± 9.3 days
same,TFS,"[2]; 40 mg/kg i.v., Q4D×3 schedule",0
same,Maximum body weight loss (%),"[2]; 60 mg/kg i.v., Q4D×3 schedule",6%
same,TFS,"[2]; 60 mg/kg i.v., Q4D×3 schedule",0
same,Median survival,[2]; [16],31.4 ± 1.5 days
same,TFS,[2]; [16],no tumor-free animals
Cc1nc(Nc2ncc(C(=O)Nc3c(C)cccc3Cl)s2)cc(N2CCN(CCO)CC2)n1 [Dasatinib],pIC50,"[5]; Homo sapiens, PANC-1",5.16
same,IC90,"[5]; Homo sapiens, PANC-1",13200 nM
same,IC50 vs. BACPT,[5]; Panc-1 cells,"1,693"
same,IC90 vs. BACPT,[5]; Panc-1 cells,154
Nc1ncn([C@H]2C[C@H](O)[C@@H](CO)O2)c(=O)n1 [Decitabine],pIC50,"[5]; Homo sapiens, PANC-1",4.16
same,IC90 (nM),[5]; Panc-1 cells,not achieved
same,IC50 vs. BACPT,[5]; Panc-1 cells,"16,963"
C#Cc1cccc(Nc2ncnc3cc(OCCOC)c(OCCOC)cc23)c1 [Erlotinib],IC50 (nM),[5]; Panc-1 cells,inactive
COc1cc([C@@H]2c3cc4c(cc3[C@@H](O[C@@H]3O[C@@H]5CO[C@@H](C)O[C@H]5[C@H](O)[C@H]3O)[C@H]3COC(=O)[C@H]23)OCO4)cc(OC)c1O [Etoposide],pIC50,"[5]; Homo sapiens, PANC-1",6.19
same,IC90,"[5]; Homo sapiens, PANC-1",8750 nM
same,IC50 vs. BACPT,[5]; Panc-1 cells,160
same,IC90 vs. BACPT,[5]; Panc-1 cells,102
Nc1ccn([C@@H]2O[C@H](CO)[C@@H](O)C2(F)F)c(=O)n1 [Gemcitabine],pIC50,"[5]; Homo sapiens, PANC-1",7.64
same,IC90,"[5]; Homo sapiens, PANC-1",117 nM
same,IC50 vs. BACPT,[5]; Panc-1 cells,6
same,IC90 vs. BACPT,[5]; Panc-1 cells,1
same,Dose reduction index,[12]; Fraction affected 0.2,1.0
same,Dose reduction index,[12]; Fraction affected 0.3,1.6
same,Dose reduction index,[12]; Fraction affected 0.4,2.3
same,Dose reduction index,[12]; Fraction affected 0.5 (IC50),3.1
same,Dose reduction index,[12]; Fraction affected 0.6,3.9
same,Dose reduction index,[12]; Fraction affected 0.7,4.8
same,Dose reduction index,[12]; Fraction affected 0.8,5.8
CCc1c2c(nc3ccc(O)cc13)-c1cc3c(c(=O)n1C2)COC(=O)[C@]3(O)CC [SN-38],pIC50,[9],5.00
Cn1nnc2c(C(N)=O)ncn2c1=O [Temozolomide],IC50 (nM),[5]; Panc-1 cells,inactive
CCC1=C[C@@H]2CN(C1)Cc1c([nH]c3ccccc13)[C@@](C(=O)OC)(c1cc3c(cc1OC)N(C)[C@H]1[C@@](O)(C(=O)OC)[C@H](OC(C)=O)[C@]4(CC)C=CCN5CC[C@]31[C@@H]54)C2 [Vinorelbine],pIC50,"[5]; Homo sapiens, PANC-1",6.99
same,IC90 (nM),[5]; Panc-1 cells,not achieved
same,IC50 vs. BACPT,[5]; Panc-1 cells,25

# Reference: paper PMC2982901 (Cancer chemotherapy and pharmacology, 2010)
